According to ChEMBL document CHEMBL1155075, “Inhibition of the signal transducer and activator of transcription-3 (STAT3) signaling pathway by 4-oxo-1-phenyl-1,4-dihydroquinoline-3-carboxylic acid esters” (J Med Chem, 2008):
Blank lines part the entries; values can stand above or below the compound they belong to. Calls of active or inactive are those of the source. The calls are words filed in the database; no cut-off is given here.

Experiments:
[1] = target: Signal transducer and activator of transcription 3 (Homo sapiens) (UniProt P40763); experiment: Inhibition of STAT3 Y705 phosphorylation in human HeLa cells by Western blot analysis; assay type: cell-based
[2] = target: Signal transducer and activator of transcription 3 (Homo sapiens) (UniProt P40763); experiment: Inhibition of IFN-alpha-induced STAT3 Y705 phosphorylation in serum starved human HeLa cells by Western blot analysis; assay type: cell-based
Procedure, shortened: (§1)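 HeLa or DU145 cells in DMEM + 10% heat-inactivated FBS, ~80% confluent, were serum-starved overnight and treated with compound for 1 h. IFN-alpha 20000 units/mL was then added for 20 min. Cells were collected in 1.1X LDS sample buffer, sonicated, and analysed by Western blot for phospho-STAT3 Y705 with fluorescent secondary detection.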

[3] = target: Signal transducer and activator of transcription 3 (Homo sapiens) (UniProt P40763); experiment: Inhibition of STAT3 Y705 phosphorylation in human DU145 cells by Western blot analysis; assay type: cell-based; conditions: DU-145
[4] = target: Signal transducer and activator of transcription 3 (Homo sapiens) (UniProt P40763); experiment: Inhibition of IFN-alpha-induced STAT3 Y705 phosphorylation in serum starved human DU145 cells by Western blot analysis; assay type: cell-based; conditions: DU-145; procedure, shortened: as §1
[5] = test system: U-266; experiment: Induction of apoptosis in human U266 cells assessed as caspase activation after 4 days by Apo-ONE Homogeneous caspase 3/7 assay; assay type: functional, cell-based
Procedure, shortened: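 Homogeneous caspase 3/7 (Apo-ONE) luminescent/fluorescent signal used as apoptosis read-out in cells under compound treatment. U266 cultured in RPMI1640 with 10% heat-inactivated FBS and Pen-Strep.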

[6] = target: RAC-alpha serine/threonine-protein kinase (Homo sapiens) (UniProt P31749); experiment: Inhibition of AKT-mTOR pathway in human U266 cells assessed as p70S6 kinase T389 phosphorylation by Western blot; assay type: cell-based; conditions: U-266
Procedure, shortened: (§2)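 Steady-state phosphorylation: exponentially growing U266 cells (1 × 10⁶ cells at 2 × 10⁵ cells/mL, RPMI1640 + 10% FBS) were treated with compound for 1 h. Cells were lysed in PhosphoSafe reagent with protease inhibitors. Western blot used primary antibodies (1:1000, 2 h) and fluorescent secondaries (1 h) at room temperature. A representative blot from several repeats is shown.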

[7] = target: RAC-alpha serine/threonine-protein kinase (Homo sapiens) (UniProt P31749); experiment: Inhibition of AKT-mTOR pathway in human U266 cells assessed as S6-S240/244 phosphorylation by Western blot; assay type: cell-based; conditions: U-266; procedure, shortened: as §2
[8] = Inhibition of MAPK pathway in human U266 cells assessed as p44/42 MAPK T202/204 phosphorylation by Western blot; assay type: cell-based; conditions: U-266; procedure, shortened: as §2
[9] = target: Signal transducer and activator of transcription 3 (Homo sapiens) (UniProt P40763); experiment: Inhibition of STAT3 S727 phosphorylation in human U266 cells; assay type: cell-based; conditions: U-266; procedure, shortened: as §2
[10] = target: Signal transducer and activator of transcription 3 (Homo sapiens) (UniProt P40763); experiment: Inhibition of IL6-induced STAT3 Y705 phosphorylation in serum starved human U266 cells by Western blot analysis; assay type: cell-based; conditions: U-266
[11] = target: Signal transducer and activator of transcription 3 (Homo sapiens) (UniProt P40763); experiment: Inhibition of IFN-alpha-induced STAT3 Y705 phosphorylation in serum starved human U266 cells by Western blot analysis; assay type: cell-based; conditions: U-266
Procedure, shortened: (§3)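 U266 cells in RPMI1640 + 10% heat-inactivated FBS were serum-starved 2 h, treated with compound 1 h, then stimulated with human IFN-alpha 20000 units/mL for 20 min. Cells were lysed in PhosphoSafe extraction reagent with protease inhibitors and analysed by Western blot with phospho-specific antibodies. JAK antibodies were used at 1:500 with milk blocking, others at 1:1000. Fluorescent secondaries were used.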

[12] = target: Tyrosine-protein kinase JAK1 (Homo sapiens) (UniProt P23458); experiment: Inhibition of IFN-alpha-induced JAK1 Y1022/1023 phosphorylation in serum starved human U266 cells by Western blot analysis; assay type: cell-based; conditions: U-266; procedure, shortened: as §3
[13] = target: Tyrosine-protein kinase JAK2 (Homo sapiens) (UniProt O60674); experiment: Inhibition of IFN-alpha-induced JAK2 Y1007/1008 phosphorylation in serum starved human U266 cells by Western blot analysis; assay type: cell-based; conditions: U-266; procedure, shortened: as §3
[14] = target: Non-receptor tyrosine-protein kinase TYK2 (Homo sapiens) (UniProt P29597); experiment: Inhibition of IFN-alpha-induced Tyk2 Y1054/1055 phosphorylation in serum starved human U266 cells by Western blot analysis; assay type: cell-based; conditions: U-266; procedure, shortened: as §3
[15] = target: T1, Signal transducer and activator of transcription 5A (Homo sapiens) (UniProt P42229); experiment: Inhibition of BCR-ABL-activated STAT5 Y694/699 phosphorylation in human K562 cells; assay type: cell-based
T1 sequence (whole entry): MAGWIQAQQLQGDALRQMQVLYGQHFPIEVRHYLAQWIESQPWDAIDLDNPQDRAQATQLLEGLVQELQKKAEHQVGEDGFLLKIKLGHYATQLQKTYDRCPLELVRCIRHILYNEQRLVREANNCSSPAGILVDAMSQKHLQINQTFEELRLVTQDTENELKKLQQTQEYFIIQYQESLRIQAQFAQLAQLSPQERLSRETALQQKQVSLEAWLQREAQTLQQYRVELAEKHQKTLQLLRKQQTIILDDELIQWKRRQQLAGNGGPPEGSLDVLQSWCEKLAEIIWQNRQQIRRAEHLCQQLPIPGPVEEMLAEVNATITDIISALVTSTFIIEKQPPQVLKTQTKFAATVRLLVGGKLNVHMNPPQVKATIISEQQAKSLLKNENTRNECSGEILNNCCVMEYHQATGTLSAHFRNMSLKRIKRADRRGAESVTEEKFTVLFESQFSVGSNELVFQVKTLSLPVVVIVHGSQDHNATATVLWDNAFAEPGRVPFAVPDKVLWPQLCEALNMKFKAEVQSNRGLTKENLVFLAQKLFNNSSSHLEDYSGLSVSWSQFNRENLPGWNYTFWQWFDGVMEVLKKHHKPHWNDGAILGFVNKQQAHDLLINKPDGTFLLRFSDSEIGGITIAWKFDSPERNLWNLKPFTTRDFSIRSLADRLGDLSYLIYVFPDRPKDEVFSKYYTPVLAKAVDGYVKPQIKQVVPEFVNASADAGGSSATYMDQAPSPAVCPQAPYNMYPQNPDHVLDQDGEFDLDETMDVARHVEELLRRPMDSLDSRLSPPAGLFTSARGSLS
Procedure, shortened: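 K562 cells (1 × 10⁶ cells at 1 × 10⁶ cells/mL, RPMI1640 + 10% FBS) were treated with compound for 1 h. Lysates in PhosphoSafe reagent were analysed by Western blot with anti-phospho-STAT5 Tyr694/Tyr699 (1:1000) and fluorescent secondary detection.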

[16] = test system: A-431; experiment: Inhibition of EGF-stimulated MAPK activation in human A431 cells; assay type: cell-based
[17] = target: Tyrosine-protein kinase JAK1 (Homo sapiens) (UniProt P23458); experiment: Inhibition of JAK1 at 1 uM
Procedure, shortened: (§4)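 In vitro JAK1, JAK2 and JAK3 enzyme kinase assay, each tested at 1 and 10 µM compound.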

[18] = target: Tyrosine-protein kinase JAK2 (Homo sapiens) (UniProt O60674); experiment: Inhibition of JAK2 at 1 uM; procedure, shortened: as §4
[19] = target: T2, Tyrosine-protein kinase JAK3 (Homo sapiens) (UniProt P52333); experiment: Inhibition of JAK3 at 1 uM; procedure, shortened: as §4
T2 sequence (whole entry): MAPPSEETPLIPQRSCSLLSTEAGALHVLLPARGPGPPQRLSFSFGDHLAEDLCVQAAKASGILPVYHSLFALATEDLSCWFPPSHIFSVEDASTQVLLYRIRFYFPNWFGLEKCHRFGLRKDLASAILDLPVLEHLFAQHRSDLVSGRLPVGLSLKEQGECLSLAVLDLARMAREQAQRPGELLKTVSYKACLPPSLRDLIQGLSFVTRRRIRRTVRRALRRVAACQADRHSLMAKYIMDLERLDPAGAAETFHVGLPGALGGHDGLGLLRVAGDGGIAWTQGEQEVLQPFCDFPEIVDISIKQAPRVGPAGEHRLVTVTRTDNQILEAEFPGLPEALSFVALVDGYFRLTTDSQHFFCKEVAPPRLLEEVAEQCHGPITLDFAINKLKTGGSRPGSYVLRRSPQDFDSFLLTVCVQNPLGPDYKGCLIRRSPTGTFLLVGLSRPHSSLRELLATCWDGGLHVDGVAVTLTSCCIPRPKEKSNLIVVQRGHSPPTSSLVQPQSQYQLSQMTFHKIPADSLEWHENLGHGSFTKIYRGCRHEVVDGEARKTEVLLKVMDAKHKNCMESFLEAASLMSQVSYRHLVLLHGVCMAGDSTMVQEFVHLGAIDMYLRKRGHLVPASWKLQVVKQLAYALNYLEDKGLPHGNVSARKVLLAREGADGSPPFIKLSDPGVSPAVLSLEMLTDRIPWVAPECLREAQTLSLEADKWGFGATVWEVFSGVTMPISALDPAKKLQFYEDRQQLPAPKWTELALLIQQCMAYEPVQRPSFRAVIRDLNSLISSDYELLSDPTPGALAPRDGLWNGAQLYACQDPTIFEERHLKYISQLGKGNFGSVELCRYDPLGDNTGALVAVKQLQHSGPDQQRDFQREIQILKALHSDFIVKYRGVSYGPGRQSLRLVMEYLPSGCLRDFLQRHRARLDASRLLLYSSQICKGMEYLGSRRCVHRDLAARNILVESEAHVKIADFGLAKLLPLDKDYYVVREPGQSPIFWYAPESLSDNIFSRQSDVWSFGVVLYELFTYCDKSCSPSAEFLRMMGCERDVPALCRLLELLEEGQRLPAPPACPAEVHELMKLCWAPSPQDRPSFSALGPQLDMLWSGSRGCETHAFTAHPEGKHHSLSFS

[20] = target: Tyrosine-protein kinase JAK1 (Homo sapiens) (UniProt P23458); experiment: Inhibition of JAK1 at 10 uM; procedure, shortened: as §4
[21] = target: Tyrosine-protein kinase JAK2 (Homo sapiens) (UniProt O60674); experiment: Inhibition of JAK2 at 10 uM; procedure, shortened: as §4
[22] = target: T2, Tyrosine-protein kinase JAK3 (Homo sapiens); experiment: Inhibition of JAK3 at 10 uM; procedure, shortened: as §4
[23] = test system: U-266; experiment: Inhibition of Bcl2-like 1 transcription in human U266 cells at 0.5 uM after 6 hrs by microarray analysis; assay type: functional, cell-based
Procedure, shortened: (§5)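 U266 cells were seeded at 1 × 10⁶ cells/mL and treated 6 h in triplicate. RNA was purified, and 2-5 µg total RNA was converted to biotin-labelled cRNA by oligo-T7 reverse transcription and in vitro transcription with biotin-UTP/CTP. mRNA levels were then measured by microarray.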

[24] = test system: U-266; experiment: Inhibition of MCL1 transcription in human U266 cells at 0.5 uM after 6 hrs by microarray analysis; assay type: functional, cell-based; procedure, shortened: as §5
[25] = test system: U-266; experiment: Inhibition of cyclin D1 transcription in human U266 cells at 0.5 uM after 6 hrs by microarray analysis; assay type: functional, cell-based; procedure, shortened: as §5
[26] = test system: A2780; experiment: Induction of apoptosis in human A2780 cells assessed as caspase activation after 4 days by Apo-ONE Homogeneous caspase 3/7 assay; assay type: functional, cell-based
[27] = test system: U-266; experiment: Inhibition of cyclin D1 transcription in human U266 cells at 100 uM after 6 hrs by microarray analysis; assay type: functional, cell-based; procedure, shortened: as §5
[28] = test system: U-266; experiment: Inhibition of Bcl2-like 1 transcription in human U266 cells at 100 uM after 6 hrs by microarray analysis; assay type: functional, cell-based; procedure, shortened: as §5
[29] = test system: U-266; experiment: Inhibition of MCL1 transcription in human U266 cells at 100 uM after 6 hrs by microarray analysis; assay type: functional, cell-based; procedure, shortened: as §5

Tyrosine-protein kinase JAK2 (Homo sapiens), sequence (O60674 whole entry): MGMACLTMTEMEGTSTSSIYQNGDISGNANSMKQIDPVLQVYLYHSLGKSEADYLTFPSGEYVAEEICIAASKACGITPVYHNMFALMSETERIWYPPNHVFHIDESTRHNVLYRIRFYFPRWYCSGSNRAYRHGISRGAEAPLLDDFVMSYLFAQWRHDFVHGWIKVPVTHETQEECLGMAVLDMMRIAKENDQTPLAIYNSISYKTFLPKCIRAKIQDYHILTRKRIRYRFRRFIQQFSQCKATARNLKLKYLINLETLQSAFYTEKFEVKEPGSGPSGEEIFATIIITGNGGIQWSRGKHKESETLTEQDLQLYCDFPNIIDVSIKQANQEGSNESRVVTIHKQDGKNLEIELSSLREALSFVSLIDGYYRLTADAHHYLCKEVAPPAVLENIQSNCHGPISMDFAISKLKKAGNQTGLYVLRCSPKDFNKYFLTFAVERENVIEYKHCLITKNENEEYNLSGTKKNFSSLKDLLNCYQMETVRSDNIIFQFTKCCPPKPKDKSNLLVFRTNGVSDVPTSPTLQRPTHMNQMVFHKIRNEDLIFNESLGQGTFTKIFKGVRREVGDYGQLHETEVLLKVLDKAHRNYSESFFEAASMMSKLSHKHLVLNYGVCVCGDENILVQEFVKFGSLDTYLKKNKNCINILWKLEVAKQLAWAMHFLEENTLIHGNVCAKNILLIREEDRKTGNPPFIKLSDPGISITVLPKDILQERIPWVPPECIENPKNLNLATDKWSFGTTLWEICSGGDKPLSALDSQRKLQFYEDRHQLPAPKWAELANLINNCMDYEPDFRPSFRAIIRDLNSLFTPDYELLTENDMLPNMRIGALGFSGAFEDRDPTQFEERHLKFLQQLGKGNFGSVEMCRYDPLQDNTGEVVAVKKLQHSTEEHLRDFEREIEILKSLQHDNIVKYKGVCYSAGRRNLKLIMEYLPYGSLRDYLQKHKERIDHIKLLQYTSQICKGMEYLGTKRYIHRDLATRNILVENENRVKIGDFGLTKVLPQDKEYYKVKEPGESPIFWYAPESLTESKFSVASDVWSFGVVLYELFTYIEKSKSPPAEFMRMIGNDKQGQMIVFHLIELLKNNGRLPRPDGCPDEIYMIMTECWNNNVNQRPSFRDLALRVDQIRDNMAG
Signal transducer and activator of transcription 3 (Homo sapiens), sequence (P40763 whole entry): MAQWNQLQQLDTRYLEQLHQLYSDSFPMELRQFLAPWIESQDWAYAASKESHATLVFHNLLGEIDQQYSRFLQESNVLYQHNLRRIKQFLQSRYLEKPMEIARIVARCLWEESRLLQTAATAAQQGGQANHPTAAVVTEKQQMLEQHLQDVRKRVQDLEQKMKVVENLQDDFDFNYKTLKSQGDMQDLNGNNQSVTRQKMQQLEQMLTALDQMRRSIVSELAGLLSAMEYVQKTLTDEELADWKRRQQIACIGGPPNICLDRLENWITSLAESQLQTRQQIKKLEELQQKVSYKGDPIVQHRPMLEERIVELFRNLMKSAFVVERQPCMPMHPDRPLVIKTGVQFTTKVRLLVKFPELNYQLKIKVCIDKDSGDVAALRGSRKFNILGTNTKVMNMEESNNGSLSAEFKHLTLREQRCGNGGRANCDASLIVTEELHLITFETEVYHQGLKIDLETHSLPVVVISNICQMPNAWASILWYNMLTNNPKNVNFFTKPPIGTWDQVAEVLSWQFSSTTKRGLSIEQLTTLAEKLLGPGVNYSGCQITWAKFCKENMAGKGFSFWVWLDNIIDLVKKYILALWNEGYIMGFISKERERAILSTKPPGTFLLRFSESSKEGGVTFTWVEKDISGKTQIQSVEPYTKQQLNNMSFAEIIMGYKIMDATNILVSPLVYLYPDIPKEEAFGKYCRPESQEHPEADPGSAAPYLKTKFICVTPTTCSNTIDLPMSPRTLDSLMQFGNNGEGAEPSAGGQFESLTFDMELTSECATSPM
Tyrosine-protein kinase JAK1 (Homo sapiens), sequence (P23458 whole entry): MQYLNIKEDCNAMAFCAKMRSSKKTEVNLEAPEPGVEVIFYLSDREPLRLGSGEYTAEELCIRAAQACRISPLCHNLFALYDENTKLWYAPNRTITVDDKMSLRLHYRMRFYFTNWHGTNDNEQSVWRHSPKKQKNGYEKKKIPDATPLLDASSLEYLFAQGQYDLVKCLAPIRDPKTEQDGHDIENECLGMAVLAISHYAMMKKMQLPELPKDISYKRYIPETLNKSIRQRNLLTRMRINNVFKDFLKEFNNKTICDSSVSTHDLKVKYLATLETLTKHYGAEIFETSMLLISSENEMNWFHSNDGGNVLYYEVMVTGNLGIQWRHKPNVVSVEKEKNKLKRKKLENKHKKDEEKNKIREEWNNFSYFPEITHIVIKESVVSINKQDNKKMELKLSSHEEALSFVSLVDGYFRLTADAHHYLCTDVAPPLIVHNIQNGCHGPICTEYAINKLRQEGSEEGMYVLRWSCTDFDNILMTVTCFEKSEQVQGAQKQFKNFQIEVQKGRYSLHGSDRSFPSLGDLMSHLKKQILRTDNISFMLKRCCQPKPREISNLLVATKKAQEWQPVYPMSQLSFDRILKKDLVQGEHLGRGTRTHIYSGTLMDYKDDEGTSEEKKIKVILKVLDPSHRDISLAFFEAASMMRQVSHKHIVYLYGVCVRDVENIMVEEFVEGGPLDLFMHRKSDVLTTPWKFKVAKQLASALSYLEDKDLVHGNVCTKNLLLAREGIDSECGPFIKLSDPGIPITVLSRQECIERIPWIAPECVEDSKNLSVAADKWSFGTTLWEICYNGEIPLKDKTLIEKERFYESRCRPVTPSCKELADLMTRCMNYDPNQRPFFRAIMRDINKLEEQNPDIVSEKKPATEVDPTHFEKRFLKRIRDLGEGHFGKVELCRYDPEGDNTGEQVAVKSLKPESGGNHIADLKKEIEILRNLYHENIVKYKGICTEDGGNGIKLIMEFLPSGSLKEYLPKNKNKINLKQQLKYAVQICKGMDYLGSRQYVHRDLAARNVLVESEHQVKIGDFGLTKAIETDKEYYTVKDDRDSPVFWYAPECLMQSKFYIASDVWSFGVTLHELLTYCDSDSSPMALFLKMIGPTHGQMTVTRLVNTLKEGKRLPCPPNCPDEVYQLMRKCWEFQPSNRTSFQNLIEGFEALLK
RAC-alpha serine/threonine-protein kinase (Homo sapiens), sequence (P31749 whole entry): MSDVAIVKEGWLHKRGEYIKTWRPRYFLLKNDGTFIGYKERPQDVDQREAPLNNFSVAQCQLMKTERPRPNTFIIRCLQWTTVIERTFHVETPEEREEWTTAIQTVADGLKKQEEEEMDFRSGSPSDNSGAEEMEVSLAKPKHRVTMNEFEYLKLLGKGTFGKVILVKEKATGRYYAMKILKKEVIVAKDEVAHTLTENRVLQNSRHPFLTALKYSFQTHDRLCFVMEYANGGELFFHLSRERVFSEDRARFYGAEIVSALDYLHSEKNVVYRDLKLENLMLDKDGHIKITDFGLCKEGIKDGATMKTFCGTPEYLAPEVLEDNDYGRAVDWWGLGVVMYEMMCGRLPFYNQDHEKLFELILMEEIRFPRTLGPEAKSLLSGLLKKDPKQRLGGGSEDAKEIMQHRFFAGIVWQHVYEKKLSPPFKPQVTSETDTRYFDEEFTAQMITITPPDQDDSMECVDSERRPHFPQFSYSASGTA
Non-receptor tyrosine-protein kinase TYK2 (Homo sapiens), sequence (P29597 whole entry): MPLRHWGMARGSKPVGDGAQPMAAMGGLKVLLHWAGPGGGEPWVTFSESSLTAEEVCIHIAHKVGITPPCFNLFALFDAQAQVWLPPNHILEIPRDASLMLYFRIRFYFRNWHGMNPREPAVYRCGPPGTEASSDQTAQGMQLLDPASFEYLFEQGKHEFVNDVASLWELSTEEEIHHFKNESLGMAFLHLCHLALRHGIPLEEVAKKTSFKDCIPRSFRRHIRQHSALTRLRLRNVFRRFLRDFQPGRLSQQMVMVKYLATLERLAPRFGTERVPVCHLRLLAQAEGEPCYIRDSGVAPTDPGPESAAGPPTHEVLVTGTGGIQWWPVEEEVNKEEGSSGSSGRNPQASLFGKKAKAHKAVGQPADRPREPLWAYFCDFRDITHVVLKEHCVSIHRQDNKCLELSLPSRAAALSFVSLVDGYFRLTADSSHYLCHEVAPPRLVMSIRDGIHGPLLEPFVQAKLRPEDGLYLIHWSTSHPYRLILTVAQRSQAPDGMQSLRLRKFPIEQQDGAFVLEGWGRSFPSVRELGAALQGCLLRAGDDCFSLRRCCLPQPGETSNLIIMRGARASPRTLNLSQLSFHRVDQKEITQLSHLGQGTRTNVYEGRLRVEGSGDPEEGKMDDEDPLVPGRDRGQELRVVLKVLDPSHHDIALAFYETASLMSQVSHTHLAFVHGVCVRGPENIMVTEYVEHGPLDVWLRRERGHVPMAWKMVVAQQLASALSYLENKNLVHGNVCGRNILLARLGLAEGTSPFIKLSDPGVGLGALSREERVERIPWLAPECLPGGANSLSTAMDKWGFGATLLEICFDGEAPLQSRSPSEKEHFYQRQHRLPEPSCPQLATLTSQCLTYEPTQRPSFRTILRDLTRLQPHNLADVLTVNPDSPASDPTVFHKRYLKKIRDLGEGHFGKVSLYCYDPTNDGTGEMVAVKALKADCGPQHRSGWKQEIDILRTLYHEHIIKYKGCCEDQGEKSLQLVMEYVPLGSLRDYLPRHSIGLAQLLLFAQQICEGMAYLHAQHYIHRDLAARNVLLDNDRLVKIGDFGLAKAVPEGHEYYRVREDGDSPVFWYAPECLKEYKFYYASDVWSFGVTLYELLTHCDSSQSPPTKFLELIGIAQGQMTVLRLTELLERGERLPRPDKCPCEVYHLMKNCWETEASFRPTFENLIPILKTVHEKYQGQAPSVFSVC

Activity [1]: Active
Activity [2]: Active
Activity [3]: Active
Activity [4]: Active
Activity [6]: inactive
Activity [7]: inactive
Activity [9]: inactive
Activity [10]: Active
Activity [11]: Active
Activity [12]: Active
Activity [13]: Active
Activity [14]: Active
Activity [15]: inactive
Activity [17]: inactive
Activity [18]: inactive
Activity [19]: inactive
Activity [20]: inactive
Activity [21]: inactive
Activity [22]: inactive
SMILES: CCOC(=O)c1cn(-c2c(F)c(F)c(C#N)c(F)c2F)c2c(F)c(F)c(F)cc2c1=O
Activity [5]: Active
Activity [8]: inactive
Activity [16]: inactive
Activity [23]: Active
Activity [24]: Active
Activity [25]: Active

SMILES: CCOC(=O)c1cn(-c2c(F)c(F)c(F)c(F)c2F)c2c(F)c(F)c(F)c(F)c2c1=O
Activity [5]: Active
Activity [26]: inactive

SMILES: N#C/C(=C\c1ccc(O)c(O)c1)C(=O)NCc1ccccc1
Activity [27]: Active
Activity [28]: Active
Activity [29]: Active
